Laboratory results: paper PMC11886927 (Nature, 2025)
pIC50: −log10 of the molar value. Entries after “also recorded” stand apart in the source; their conditions may differ. Values belong to the compound of their own block, whether it stands above or below them.

Tests used:
FXR = settings: cited from earlier work
[1] = target: T1, full-length human FXR protein (Homo sapiens, UniProt Q96RI1); assay: DiscoverX cell-based protein–protein interaction assay on FXR, antagonist mode; settings: for FXR antagonistic activity against GW4604-mediated activation (in words): tested range of concentrations
T1 sequence (Q96RI1 1-486): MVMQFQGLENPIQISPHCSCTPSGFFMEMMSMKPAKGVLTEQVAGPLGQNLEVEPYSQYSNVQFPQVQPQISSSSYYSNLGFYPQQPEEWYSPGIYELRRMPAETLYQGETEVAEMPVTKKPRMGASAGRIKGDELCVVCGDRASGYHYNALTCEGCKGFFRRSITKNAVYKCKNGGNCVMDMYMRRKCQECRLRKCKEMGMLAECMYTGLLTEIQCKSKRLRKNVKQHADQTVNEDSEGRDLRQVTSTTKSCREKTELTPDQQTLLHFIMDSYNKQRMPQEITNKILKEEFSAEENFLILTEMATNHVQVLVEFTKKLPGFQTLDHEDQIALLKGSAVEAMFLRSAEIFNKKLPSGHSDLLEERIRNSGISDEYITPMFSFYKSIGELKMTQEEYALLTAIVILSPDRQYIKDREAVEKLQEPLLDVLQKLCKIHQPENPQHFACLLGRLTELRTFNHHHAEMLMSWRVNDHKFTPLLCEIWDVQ

BA production = assay: Endogenously produced BA levels in faeces, liver and serum of supplemented mice; format: in vivo, mouse; settings: daily for 14 days
In short: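 Mice (WT, Nr1h4−/−, SPF, ABX) were dosed by daily oral gavage with deuterated or unlabelled conjugate (DMSO stock diluted in corn oil), 50 mg kg−1 day−1, 100 µl, for 14 days. Controls got DMSO plus corn oil. Faeces, liver and serum BAs were measured by HPLC-HRMS. Serum was extracted with 4 volumes methanol, sonicated 1 min, stirred 10 min, and spun 5,000g for 5 min. Groups were compared by Welch-corrected two-sided t-test.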

[2] = target: T2, recombinant human VNN1 (ΔN490aa truncated) (Homo sapiens, UniProt O95497); assay: VNN1 in vitro assay with pantetheine derivatives; format: biochemical; settings: 0.01 μM VNN1, 37 °C, 15 min, pantothenic acid formation, n = 3, mean ± s.d.
T2 sequence (O95497 22-490 limits assumed): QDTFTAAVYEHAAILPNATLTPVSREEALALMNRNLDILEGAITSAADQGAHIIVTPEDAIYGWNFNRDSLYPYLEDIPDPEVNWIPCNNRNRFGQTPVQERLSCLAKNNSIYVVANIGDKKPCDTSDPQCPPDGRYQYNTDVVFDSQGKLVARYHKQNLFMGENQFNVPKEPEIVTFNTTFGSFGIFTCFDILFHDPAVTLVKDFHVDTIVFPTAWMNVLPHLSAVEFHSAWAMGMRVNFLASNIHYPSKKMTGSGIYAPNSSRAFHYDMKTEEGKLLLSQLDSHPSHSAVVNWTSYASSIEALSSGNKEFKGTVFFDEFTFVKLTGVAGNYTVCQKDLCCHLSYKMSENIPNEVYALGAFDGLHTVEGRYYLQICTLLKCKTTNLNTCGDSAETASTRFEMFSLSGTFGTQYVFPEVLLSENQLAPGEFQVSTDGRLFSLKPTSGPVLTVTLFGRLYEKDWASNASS
In short: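 Recombinant human ΔN490aa VNN1 (C-terminal His tag, in PBS pH 7.0) was mixed 1:1 with substrate (pantetheine or cholic acid–pantetheine derivative) in PBS pH 7.0. Final enzyme was 0.01 µM and final substrate 20–640 µM. Reactions ran 15 min at 37 °C and were quenched with methanol. Pantothenic acid was quantified by HPLC-HRMS (ESI+, m/z 220.1180) against a calcium pantothenate standard curve. Initial velocities were fitted to saturation kinetics; three independent assays used the same enzyme batch.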

[3] = target: T1, full-length human FXR protein; assay: DiscoverX cell-based protein–protein interaction assay on FXR, agonist mode; settings: any of the tested concentrations
In short: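 CHO-K1 cells (mycoplasma-negative, not authenticated) expressing full-length human FXR with an SRC-derived co-activator peptide fusion. Cells were grown in charcoal-dextran-filtered serum, then given 5X sample for 3–16 h at 37 °C or room temperature. Signal came from PathHunter chemiluminescent detection (1 h, room temperature). Activity (%) was set against vehicle RLU and GW4064 maximum, with duplicates at each concentration.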

SMILES: C[C@H](CCC(=O)NCCS(=O)(=O)O)[C@H]1CC[C@H]2[C@@H]3[C@@H](O)[C@@H](O)[C@@H]4C[C@H](O)CC[C@]4(C)[C@H]3CC[C@]12C [TβMCA, Tauro-β-muricholic acid]
FXR antagonism as previously reported (FXR): weak, mouse-specific FXR antagonist | FXR antagonistic activity against GW4604-mediated activation (in words) [1]: did not show FXR antagonistic effects; also recorded: inactive

SMILES: C[C@H](CCC(=O)O)[C@H]1CC[C@H]2[C@@H]3[C@H](O)C[C@@H]4C[C@H](O)CC[C@]4(C)[C@H]3CC[C@]12C [CDCA, chenodeoxycholic acid]
BA levels in the liver and serum of WT and Nr1h4^−/− mice (BA production): not significantly affected

Vmax, hydrolysis by VNN1 [2]: 2.13 ± 0.37 min⁻¹
SMILES: CC(C)(CO)[C@@H](O)C(=O)NCCC(=O)NCCS [pantetheine]

FXR agonist activity (in words) [3]: no FXR agonistic effects | pIC50 ([1]; read-out: IC50, antagonistic activity against GW4604-mediated activation of FXR, agonist challenge GW4064 0.37 μM (EC80), CHO-K1 cells, duplicate): 3.98 | FXR antagonistic activity against GW4604-mediated activation (in words) [1]: strong FXR antagonistic effects
SMILES: CSCCNC(=O)CC[C@@H](C)[C@H]1CC[C@H]2[C@@H]3[C@@H](O)[C@@H](O)[C@@H]4C[C@H](O)CC[C@]4(C)[C@H]3CC[C@]12C [βMCA–MCY]
